Measured values as given in the EternaBench riboswitch data.

Tested on: MS2 coat protein
Assay: apparent Kd, MS2 coat protein; higher = weaker binding; RNA-MaP array; FMN 200 µM where present
Procedure, shortened: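 Designs on Illumina sequencing-chip clusters, transcribed by stalled E. coli RNA polymerase, were exposed to SNAP-549-labelled MS2 coat protein in doubling steps from 0.7 or 1.5 nM up to 3 µM, without and then with constant ligand. The buffer held 100 mM Tris-HCl pH 7.5, 80 mM KCl, 4 mM MgCl2, BSA, DTT, yeast tRNA and Tween-20. Apparent Kd values are medians of filtered per-cluster binding-curve fits to green signal normalised to red-channel RNA signal and control-cluster median Fmax.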

[1] = designed as: OFF switch for flavin mononucleotide, no ligand
[2] = ligand present: flavin mononucleotide, designed as: OFF switch for flavin mononucleotide
[3] = designed as: ON switch for flavin mononucleotide, no ligand
[4] = ligand present: flavin mononucleotide, designed as: ON switch for flavin mononucleotide

Sequence | apparent Kd [1] | apparent Kd [2] | apparent Kd [3] | apparent Kd [4]
ACUUAUGAAGGAUAUACUAGCGACAUGCACUCAACACACGCACAUGAGGAUCACCCAUGUAGAAGGUCAAACAU | 0.0257 µM | 0.0224 µM |  | 
UCAGGUGGAGGAUAUACAGCUCGAUCCUGUAAUAAAACGGCACAUGAGGAUCACCCAUGUAGAAGGCCACAAUA | 0.0257 µM | 0.126 µM |  | 
GGUACUCAAAGAGUACGGAGUCGAACAUGAGGAUCACCCAUGUAGGAUAUGCGAGUUUUGAAUUUGCAGAAGGACAUUUGCAGC | 0.00962 µM | 0.0112 µM |  | 
UAAUCUCAGAUAGGAUAUAUAGGAUGAUUUAAGACUGAACAUGAGGAUCACCCAUGUGAUUAUCUGUAGAAGGAUCAAUGACCC |  |  | 0.389 µM | 0.348 µM
CAUUAAUUCAUUAUAGUUAUUAUACAGGAUAUGUUACAUGAGGAUCACCCAUGUAUUCAUGGUAAACAGAAGGGUAAUACUAGU | 0.0111 µM | 0.0158 µM |  | 
GCUGUAUAUGAGAAGGCGAUCAUGAAACAUGAUCGAGGAUAUCAUGUAAACAUGAGGAUCACCCAUGUAUGGGUAUUAAGCAGC |  |  | 0.281 µM | 0.0466 µM
GGUACUCAAAGAGUACCAAUACGAACAUGAGGAUCACCCAUGUAGGAUAUAAAACCGCCGGAGUAUUAGAAGGACAUGUGCCUA | 0.0115 µM | 0.0105 µM |  | 
UGCAUGUAAGGAUAUGCAUCCGCCGACGUCCCGGCGGCACAGCAGAAGGUACAUGAGGAUCACCCAUGUGUCCC | 0.0288 µM | 0.155 µM |  | 
GGAUCGAGUGUGAGGAUAUGCUGGUCCUUGGAUCAGCAGAAGGCACAUGAGGAUCACCCAUGUGAAGACGAUCC | 0.0236 µM | 0.187 µM |  | 
AAUAACAGAGGAUAUACUGUUUUAUGUGUUUAUUGUUUUAAACAUGAGGAUCACCCAUGUAGAAGGCUGAGUAA | 0.0389 µM | 0.039 µM |  | 
ACAUGCAUAGCGAUAUGAUCGAGAGAUCAUGUCGAAAAUUUUAGAAGGACAUGAGGAUCACCCAUGUAGGAUAUGGGAGCAUGA |  |  | 0.0626 µM | 0.0163 µM
AAAUUUAACGAAGGAUAUGGUUACAUGAGGAUCACCCAUGUGUGCCUUGUGAUUUUGUUUAAGUUCCAGAAGGUCGUAUACAUA | 0.0264 µM | 0.168 µM |  | 
CACCGUUACCGAGGAUAUCGUACAUGAGGAUCACCCAUGUAAUAAAUGAGAAUUUCGGAUGUAUGCGAGAAGGCGGGAAUCGGC | 0.0341 µM | 0.0298 µM |  | 
UUACUAUUACAGAAGGUUUAAUAAUAUAUAAAAGAAGGAUAUGUAACAUGAGGAUCACCCAUGUUUCACCCACAUGAGGAUCAU | 0.0108 µM | 0.0104 µM |  | 
GGUAGAAACAUUAACAUGAGGAUCACCCAUGUCAAAAGAAAUGAGGAUAUCGUAUACAAUGUAUAUGAGAAGGCAUGGUCUGCC |  |  | 0.00917 µM | 0.00645 µM
GCAACGCCUGACAUGAGGAUCACCCAUGUUAGAUUGUUAUGUCAGGAUAUUGUCUCGAAACGAGAUGAGAAGGGAUAUGUUGCU |  |  | 0.997 µM | 0.0612 µM
GUGUUGUAUGUAGGAUAUGCAUACUGUUAGUAUGCAGAAGGACAUGAGGAUCACCCAUGUAUAUUAUUAUUAUAUAUCAUACAU | 0.0211 µM | 0.0368 µM |  | 
UACUGGAUUGUAGACGCGUUGCGACGAGAAGGUACACAUGAGGAUCACCCAUGUCGAGUGGGAGGUAAGGAUAUUGGAUGGCGU |  |  | 0.293 µM | 0.211 µM
AGUGGCUACACAGGAUAUCCCAGCCUCUUGGUGGGAGAAGGGUGAGGUCAGAGACAUGAGGAUCACCCAUGUCUUACAGGAGGA |  |  | 0.0158 µM | 0.00833 µM
UACAGCGUAGAUAAUAAUGAUUACAUGAGGAUCACCCAUGUAUAGGAUAUGCAGUGGAAUACACUGCAGAAGGAUACAUCGCUG | 0.017 µM | 0.037 µM |  | 
GCGAUUUUGUAAGGAUAUACACGAGUUUUAAGUGUAGAAGGUGCUUACAUGAGGAUCACCCAUGUAUAAAUGUAUAAUAGUCGC |  |  | 0.00914 µM | 0.00818 µM
GGAAAACAUGAGGAUCACCCAUGUGAGGAUAUCGAUGUCCAGGGCCUGCUGCGGGACUCGAGAAGGCAGUGGGA | 0.0412 µM | 0.0217 µM |  | 
ACUGGUCGAGGAUAUGCAUUCGUGCUUCGGCACGUAAGGUCACAUGAGGAUCACCCAUGUAGAAGGCGACCAGU | 0.0182 µM | 0.0369 µM |  | 
CCGACCCAAGGAUAUUGUACUGCUGACAUGAGGAUCACCCAUGUAUGUUAACUCGGCCGACGAGAAGGUGGCGACA | 0.0268 µM | 0.0239 µM |  | 
UGAUCAAAUGUCAGGAUAUGCUGUUGGAAACAACAGCAGAAGGGACAUGAGGAUCACCCAUGUCUUGUCGAUUU | 0.0214 µM | 0.112 µM |  | 
GCAGACGUAGUGAGGAUAUGCUCUACCUCGGUAGAGCAGAAGGCACAUGAGGAUCACCCAUGUGGUUCUUCUGC | 0.0282 µM | 0.339 µM |  | 
GCGCCUCAGAACAUGAGGAUCACCCAUGUGCUGCGGGCGCCGUAGGAUAUGAUGGUACGCUACCAUCAGAAGGAUGAUGGUACC |  |  |  | 0.00502 µM
GCGCGCGCAGGAUAUACAAUGCGCGCGCGAAAGUGUGUGUUACAUGAGGAUCACCCAUGUAGAAGGGUGUGUGU | 0.539 µM | 0.492 µM |  | 

Sequence | apparent Kd [1] | apparent Kd [2] | apparent Kd [3] | apparent Kd [4]
CCCGCGAUGUCAGGAUAUAGUCGGAGGUUCAGACUAGAAGGGACAUGAGGAUCACCCAUGUGCGUGAAAAUUUAAAACCUAGGU | 0.0515 µM | 0.191 µM |  | 
ACAUGAGGAUCACCCAUGUAUUCAUAGGAUAUACUACAUGAGUUUCAUUCAUGUAAACUUGUAUUGUAGAAGGAUGUUACAUGU | 0.0164 µM | 0.0192 µM |  | 
AAAUAACAUGUAGGAUAUGCAGCAUUAACCAUCGCAGAAGGACAUGAGGAUCACCCAUGUGGCGAUACAAUGCAAUAAGGGAAU | 0.0162 µM | 0.0407 µM |  | 
AAAUAACAUGAGGAUCACCCAUGUCCGCGCCAUCAAGGAUAUGGGUGCCGGCUAGGUCAGCUAGAAGGUGGUGGUG |  |  | 0.0288 µM | 0.0345 µM
GGUGCCAUGUAGAAGGCAGAUCUGAUUCAGAUCUGAGGAUAUACAUGAGGAUCACCCAUGUAAAUGCACCGCACGAGAGUGCAA | 0.0331 µM | 0.149 µM |  | 
AUGCGGUCAGGAUAUGCAUGGCGGGACUUGCGUCGUGGCGUGGAGAAGGGACAUGAGGAUCACCCAUGUGGCGA | 0.0773 µM | 0.0826 µM |  | 
AACCUGGUAAAUAAACUCAAUUACAUGAGGAUCACCCAUGUAUAGGAUAUGCAGUGGAAUACACUGCAGAAGGAUACAUCCAGG | 0.018 µM | 0.0609 µM |  | 
CUAAAAGUCGAGGAUAUGCACCGGCUUUCUGACGCAGAAGGCGACACAUGAGGAUCACCCAUGUCGGUACGCGA | 0.0137 µM | 0.0158 µM |  | 
CAGGUCUGAGGAUAUCCAUCUUCAUACAUGAGGAUCACCCAUGUUUACCUUUGGGUUUUUGGAGAAGGCAGUUUUU | 0.188 µM | 0.243 µM |  | 
CGAUAGGACAGAGGAUAUACACAUGAGGAUCACCCAUGUGAUUACAACGCGUAAGCUCCAAACAUGUAGAAGGCUGUCCUAUCG | 0.0175 µM | 0.0206 µM |  | 
UUGAUGUCAGGAUAUGCUUAAUAUAUUUUAUUAUAAUAUAUACAUGAGGAUCACCCAUGUAGAAGGGACAUUAU | 0.0291 µM | 0.0257 µM |  | 
CCGUAGAGAGGAUAUACAUGAGGAUCACCCAUGUGACAUCGAACGAUGUCGCCUAGUCGUAGAAGGUUCAAACG | 0.0254 µM | 0.0248 µM |  | 
UUUUACUAGUAAGGAUAUAUUAGCGAUUAGCUUGUAGAAGGUACAGUCUUAUGUAUAACAUGUUAACAUGAGGAUCACCCAUGU |  |  | 0.052 µM | 0.0342 µM
CUGUCGAUAUCAGGAUAUCGUUUACAUACAUGAGGAUCACCCAUGUAGAUGAUCAGCCUAAUAUACGAGAAGGGAUAUCGAUAG |  |  | 0.00926 µM | 0.00859 µM
AAUGUAUCCUCGGGAUCCACAUGAGGAUCACCCAUGUAGACUCAGGAUAUCCAAUGCGUUGGCAGGGAGAAGGGAGCUCGCAUG | 0.0337 µM | 0.0387 µM |  | 
UUCAUCGAUGAAGGAUAUCUAUGUCCAACAUGAGGAUCACCCAUGUUGAGGAUUACCUAUGUGUAGGAGAAGGUCAAUAUGACU |  |  | 0.00703 µM | 0.00639 µM
GUAGCAUACCGAGGAUAUUCAGGGCGUGGAUAUACAUGAGGAUCACCCAUGUGGCGGAAGCCUAGGGAGAAGGCGGGCUGCUAC |  |  | 0.0215 µM | 0.0163 µM
GUUUAGUGAGGAUAUGUGGCGUAGAUCGAGCGCGGUCGGCUACAGAAGGCACAUGAGGAUCACCCAUGUUUCUC | 0.0595 µM | 0.372 µM |  | 
UACGCCUAGGAGAAGGGCCCACUAUAGGGUAAAUGCUGUUCUCACAUGAGGAUCACCCAUGUGCGGCAGGAUAUCCACGCGUAC | 0.00825 µM | 0.039 µM |  | 
CAAGGCGGUGAAGGAUAUACACGGGCGUUGCCAAACAUGAGGAUCACCCAUGUAGAAGGUCACCCUGAGAAGGCUUUAUGCCUA | 0.411 µM | 0.0422 µM |  | 
CACGGAUGAUCAGGAUAUGCUAAAGCAGGCUGACAUGAGGAUCACCCAUGUCCCAGAAACUGUGGGCAGAAGGGAUGUAAUGUU |  |  | 0.0498 µM | 0.0122 µM
GCUGACGAUGUAGGAUAUCUCGACGAUAAGUCGAGAGAAGGACAUGAGGAUCACCCAUGUCUCCAAACGUCAGCGAGGAAACUC | 0.0161 µM | 0.0164 µM |  | 
UUGUUGUGUGUAGGAUAUGCGUGUUAUUAUUAUGCAGAAGGACAUGAGGAUCACCCAUGUGUAUUGUUAUUAUAUAUUAUAUAU | 0.0214 µM | 0.0225 µM |  | 
CCCUAGGGAGGAUAUCCAAUAUAUGACAUGAGGAUCACCCAUGUUUCCACUCGUACCUCCGGAGAAGGCCCAUCCC | 0.0263 µM | 0.0245 µM |  | 
AGUAACAGAGGAUAUACUGUUUUAUGUGUUUGUUAUUUUAAACAUGAGGAUCACCCAUGUAGAAGGCUGAAUGA | 0.0271 µM | 0.0253 µM |  | 
UGUGGUGGUUAGGAUAUAAUUAGAGGUUACUCGUUAGAAGGAGCUACAUGAGGAUCACCCAUGUGACUGUCCGC | 0.0298 µM | 0.0351 µM |  | 
GCCUAGACUAGGCCCACGGCAUCACAGGAUAUGCCAAUCACAUGAGGAUCACCCAUGUCAACUCCGCAGAAGGGUGAUAUCGUG |  |  | 0.235 µM | 0.0143 µM
